Entries after “also recorded” stand apart in the source; their conditions may differ. Values belong to the molecule of their own block, whether it stands above or below them.
Legend:
S100A10 [1] = type: binding, rabbit; settings: absence of annexin A2 peptide; data not shown
[2] = target: T1, A10A2 hybrid protein (dimer) (Oryctolagus cuniculus, UniProt Q6SQH4, C83S); test: Isothermal titration calorimetry of AHNAK5 into A10A2; type: binding, rabbit
[3] = target: S100A10-annexin A2 hybrid protein (A10A2) dimer (Oryctolagus cuniculus, UniProt Q6SQH4, C83S); test: NMR titration; type: binding, rabbit; settings: pH 7.0
[4] = target: T1, A10A2 hybrid protein (dimer); test: Fluorescence titration of acrylodan-labeled A10A2 with AHNAK5; type: binding, rabbit; settings: shifted from near 495 nm; intensity decreased; pH 7.4
Method in brief: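 Rabbit S100A10(C82S)–annexin A2 hybrid was made as a GST fusion in E. coli, cleaved with PreScission, and labelled with acrylodan. 167 nM labelled protein in 20 mM Tris-HCl, 120 mM NaCl, 1 mM DTT, pH 7.4, was stirred at room temperature. Peptide was added stepwise with 2 min stirring each. Excitation 375 nm, emission 400–600 nm, ΔF at 500 nm. Duplicate titrations were globally fit 1:1 for Kd.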

S100A10-annexin A2 = S100A10-annexin A2 (Oryctolagus cuniculus, UniProt Q6SQH4, C83S); test: Overall binding of AHNAK5 to S100A10-annexin A2; set-up: species or system rabbit; settings: S100A10 without annexin A2 peptide; discussion statement
A10A2 = test: Peptide array of AHNAK C terminus probed with Alexa Fluor 680-A10A2; type: binding, rabbit; settings: 18-residue peptides shifted by 3 residues, Alexa-A10A2 0.2 μM, 2 h, 700 nm
Method in brief: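 330 spots of 18-residue AHNAK peptides (residues 4884–5890, 3-residue offset) were Fmoc-synthesized on […]. Membranes were methanol-hydrated, washed in TBS + 0.05% Tween, and blocked 1 h with skim milk. A10A2 is a rabbit S100A10(C82S)–annexin A2 hybrid made in E. coli.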

S100A10 [5] = test: Fluorescence titration of acrylodan-labeled S100A10 with AHNAK5; type: binding, rabbit; settings: absence of annexin A2 peptide
[6] = target: S100A10^C82S-annexin A2 hybrid protein (A10A2) (rabbit | not stated); test: native MS
[7] = target: S100A10^C82S (rabbit S100A10 with Cys82 changed to Ser) (rabbit); test: native MS
[8] = target: acrylodan-labeled A10A2 hybrid protein (rabbit | not stated); test: other fluorescence titration
[9] = target: S100A10^C82S-annexin A2 hybrid protein (A10A2) (rabbit | not stated); test: NMR titration
[10] = target: non-covalent complex of S100A10 (C82S) dimer with two annexin A2 peptides (residues 1-15) (rabbit | not stated); test: native MS
[11] = target: S100A10^C82S-annexin A2 hybrid protein (A10A2) (rabbit | not stated); test: ITC

Molecule: Ac-GKVTFPKMKIPKFTFSGREL-NH2 [AHNAK5]
interaction with S100A10 without annexin A2, NMR (S100A10 [1]): did not show an interaction between S100A10 and AHNAK5; also recorded: no evidence for interaction of AHNAK5 with S100A10 in the absence of annexin A2 | precipitation during titration of S100A10 with AHNAK5 (S100A10 [1]): prone to precipitation | entropy change ([2]; ITC): positive entropy change | ΔH (binding enthalpy) ([2]; ITC, 35 °C, pH 7.2): -10 ± 0.096 kcal/mol | ΔS (entropy change) ([2]; ITC, 35 °C, pH 7.2): 0.00201 kcal/mol | n (binding sites), ITC ([2]; single binding site fit, 35 °C, pH 7.2): 1.02 | exchange regime / peak doubling on AHNAK5 binding, A10A2 ([3]; 1H-15N HSQC, 0.5 mM A10A2 (protomer), 0.25 mM AHNAK5, 35 °C): disappearance of peaks from S100A10 and the appearance of new resonances on the slow exchange time scale; also recorded: resonances from the annexin A2 portion of A10A2 also exhibited peak doubling | stoichiometry AHNAK5 : A10A2 dimer, NMR ([3]; inflection point of peak intensity changes, 35 °C): one AHNAK5 peptide to one A10A2 dimer | acrylodan-A10A2 fluorescence maximum upon addition of AHNAK5 [4]: 500 nm | interaction in experiments lacking annexin A2 peptide (summary) (S100A10-annexin A2): little or no observable interaction | A10A2 binding in peptide array (intensity, words) (A10A2): strong interaction with A10A2 | interaction with S100A10, fluorescence (S100A10 [5]): little wavelength shift, suggestive of a poor interaction

Molecule: sequence b: AHNAK array region Asp4959–Pro4994; most intense spot 4968–4985 (DSPDINIEGPDVKIPKFKKPKFGFGAKSPKADIKSP)
A10A2 binding in peptide array (intensity, words) (A10A2): best interaction with A10A2; also recorded: most intense binding at any one spot

Molecule: sequence e: AHNAK array region Gly5652–Gly5675; most intense spot 5652–5669 (GSGKVTFPKMKIPKFTFSGRELVG)
A10A2 binding in peptide array (intensity, words) (A10A2): best interaction with A10A2; also recorded: most intense binding at any one spot

Molecule: sequence h: AHNAK array region Leu5808–Glu5837 (LEGGKVKGKHGKLKFGTFGGLGSKSKGHYE)
A10A2 binding in peptide array (intensity, words) (A10A2): best interaction with A10A2

Molecule: sequence f: AHNAK array region Ser5703–Thr5729 (SEVKLKKSKIKMPKFNFSKPKGKGGVT)
A10A2 binding in peptide array (intensity, words) (A10A2): best interaction with A10A2

Continued, values first:

stoichiometry N [6]: 2
Molecule: S100A10^C82S-annexin A2 hybrid protein (A10A2)

A10A2 binding in peptide array (intensity, words) (A10A2): best interaction with A10A2
Molecule: sequence c: AHNAK array region Pro5220–Ile5243 (PDVDLQGPEAKIKFPKFSMPKIGI)

A10A2 binding in peptide array (intensity, words) (A10A2): best interaction with A10A2
Molecule: sequence g: AHNAK array region Ala5757–Ser5780 (AEAEASSPKGKFSLFKSKKPRHRS)

A10A2 binding in peptide array (intensity, words) (A10A2): best interaction with A10A2
Molecule: sequence d: AHNAK array region Asn5607–Ile5633 (NLDTSKFAGGLHFSGPKVEGGVKGGQI)

A10A2 binding in peptide array (intensity, words) (A10A2): best interaction with A10A2
Molecule: sequence a: AHNAK array region Thr4917–Gly4940 (overlapping 18-residue peptides) (TAPDVDLHLKAPKIGFSGPKLEGG)

stoichiometry N [7]: 2
Molecule: S100A10^C82S (rabbit S100A10 with Cys82 changed to Ser) (natural protein)

stoichiometry N (annexin A2 peptides per S100A10 dimer) [7]: 2
B1: annexin A2 peptide (residues 1-15) (peptide)
peptide: Ac-STVHEILSKLSLEGD-NH2

Kd [8]: 35 nM | Kd [9]: < 1000 nM | stoichiometry N (AHNAK5 per A10A2 dimer) [9]: 1 | stoichiometry N [10]: 1 | stoichiometry N (AHNAK5 per A10A2 dimer) [6]: 1 | Kd [11]: 28 nM | dH [11]: -10 kcal/mol | stoichiometry N (AHNAK5 per A10A2 dimer) [11]: 1.02
B2: AHNAK5 peptide (AHNAK residues Gly5654-Leu5673) (peptide)
peptide: Ac-GKVTFPKMKIPKFTFSGREL-NH2

— paper PMC3220529 (The Journal of Biological Chemistry, 2011)
